Experimental data reported in ChEMBL document CHEMBL1132324, “Structure-activity relationships in 1,4-benzodioxan-related compounds. 6. Role of the dioxane unit on selectivity for alpha(1)-adrenoreceptor subtypes” (J Med Chem, 1999).

Tests used:
[1] = tested on: Alpha-1B adrenergic receptor (Cavia porcellus); experiment: Antagonist affinity was expressed as apparent pKb at Alpha-1B adrenergic receptor on isolated Guinea pig spleen (Alpha-1B)
[2] = target: T1, 5-hydroxytryptamine receptor 1A (Homo sapiens) (UniProt P08908); experiment: The binding affinity was evaluated on cloned human 5-hydroxytryptamine 1A receptor expressed in HeLa cells by using DPAT as radioligand.; type: cell-based
T1 sequence (whole entry): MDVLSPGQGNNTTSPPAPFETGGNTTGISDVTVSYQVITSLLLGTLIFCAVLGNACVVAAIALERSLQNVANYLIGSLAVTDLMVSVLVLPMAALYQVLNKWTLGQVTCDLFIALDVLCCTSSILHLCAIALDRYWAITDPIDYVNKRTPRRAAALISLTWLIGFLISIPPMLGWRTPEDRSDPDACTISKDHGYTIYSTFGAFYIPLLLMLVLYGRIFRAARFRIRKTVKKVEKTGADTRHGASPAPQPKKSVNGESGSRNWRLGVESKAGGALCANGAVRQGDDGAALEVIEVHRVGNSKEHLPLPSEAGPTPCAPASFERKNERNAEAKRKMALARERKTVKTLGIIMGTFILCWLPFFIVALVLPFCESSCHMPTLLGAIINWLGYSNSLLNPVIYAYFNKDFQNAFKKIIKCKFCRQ
Summary of the method: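 Membranes from HeLa cells stably expressing human 5-HT1A, in 50 mM Tris-HCl pH 7.4, 2.5 mM MgCl2, 10 μM pargyline. Nonspecific binding with 10 μM 5-HT. Filtration. Ki by Cheng-Prusoff. 2–3 experiments in triplicate.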

[3] = target: T2, Alpha-1A adrenergic receptor (Homo sapiens) (UniProt P35348); experiment: The binding affinity was evaluated on cloned human Alpha-1A adrenergic receptor expressed in chinese hamster ovary(CHO) cells by using [3H]prazosin as radioligand.; type: cell-based
T2 sequence (whole entry): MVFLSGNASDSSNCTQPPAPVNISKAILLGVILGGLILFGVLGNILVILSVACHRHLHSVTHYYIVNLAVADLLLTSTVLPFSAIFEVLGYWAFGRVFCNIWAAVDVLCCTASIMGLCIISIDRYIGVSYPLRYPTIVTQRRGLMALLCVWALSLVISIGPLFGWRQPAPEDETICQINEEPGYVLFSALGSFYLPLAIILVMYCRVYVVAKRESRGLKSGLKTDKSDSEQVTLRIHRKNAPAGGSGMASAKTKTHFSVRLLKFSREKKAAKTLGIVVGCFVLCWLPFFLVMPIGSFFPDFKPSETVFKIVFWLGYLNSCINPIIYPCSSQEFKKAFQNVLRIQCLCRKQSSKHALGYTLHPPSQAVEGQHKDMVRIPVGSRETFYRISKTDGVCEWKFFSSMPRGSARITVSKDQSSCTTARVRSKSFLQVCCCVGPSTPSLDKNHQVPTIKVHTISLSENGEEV
Summary of the method: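 Membranes (30 μg protein) from CHO cells stably expressing each human α1 subtype, in 50 mM Tris-HCl pH 7.4. Incubated with 0.1–0.4 nM [3H]prazosin for 30 min at 25 °C, competitor 1 pM–10 μM. Nonspecific binding with 10 μM phentolamine. Ki by Cheng-Prusoff. 2–3 experiments in triplicate.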

[4] = target: T3, Alpha-1D adrenergic receptor (Rattus norvegicus) (UniProt P23944); experiment: Antagonist affinity was expressed as apparent pKb at Alpha-1D adrenergic receptor on isolated rat thoracic aorta (Alpha-1D); type: functional, tissue-based
T3 sequence (whole entry): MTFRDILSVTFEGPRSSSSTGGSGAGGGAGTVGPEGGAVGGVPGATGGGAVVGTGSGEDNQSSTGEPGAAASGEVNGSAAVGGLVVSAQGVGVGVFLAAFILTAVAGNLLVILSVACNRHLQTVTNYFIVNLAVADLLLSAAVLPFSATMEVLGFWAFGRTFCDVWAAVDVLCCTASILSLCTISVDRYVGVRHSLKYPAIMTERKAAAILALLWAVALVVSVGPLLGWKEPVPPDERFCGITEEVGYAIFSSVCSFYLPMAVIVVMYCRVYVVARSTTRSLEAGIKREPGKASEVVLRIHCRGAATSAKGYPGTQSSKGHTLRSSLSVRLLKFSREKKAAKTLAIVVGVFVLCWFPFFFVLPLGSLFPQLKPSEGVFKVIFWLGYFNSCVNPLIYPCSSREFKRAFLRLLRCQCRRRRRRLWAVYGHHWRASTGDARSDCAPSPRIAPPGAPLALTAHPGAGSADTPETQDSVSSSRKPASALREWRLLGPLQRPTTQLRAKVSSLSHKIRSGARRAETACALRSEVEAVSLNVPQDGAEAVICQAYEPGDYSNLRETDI
Summary of the method: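 Helicoidal strips of rat thoracic aorta at 1 g tension, with 0.1 μM cocaine and 1 μM propranolol. After ≥1 h equilibration, cumulative (–)-noradrenaline curves at 30-min intervals; the third served as control. Antagonist equilibrated 30 min before the fourth curve. Apparent pKb from log(DR−1) − log[B], 2–3 antagonist concentrations, each tested four times.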

[5] = target: 5-hydroxytryptamine receptor 2A (Rattus norvegicus) (UniProt P14842); experiment: The binding affinity was evaluated on 5-hydroxytryptamine 2A receptor expressed in rat cortex by using [3H]ketanserin as radioligand.
5-hydroxytryptamine receptor 2A (Rattus norvegicus), sequence (P14842 whole entry): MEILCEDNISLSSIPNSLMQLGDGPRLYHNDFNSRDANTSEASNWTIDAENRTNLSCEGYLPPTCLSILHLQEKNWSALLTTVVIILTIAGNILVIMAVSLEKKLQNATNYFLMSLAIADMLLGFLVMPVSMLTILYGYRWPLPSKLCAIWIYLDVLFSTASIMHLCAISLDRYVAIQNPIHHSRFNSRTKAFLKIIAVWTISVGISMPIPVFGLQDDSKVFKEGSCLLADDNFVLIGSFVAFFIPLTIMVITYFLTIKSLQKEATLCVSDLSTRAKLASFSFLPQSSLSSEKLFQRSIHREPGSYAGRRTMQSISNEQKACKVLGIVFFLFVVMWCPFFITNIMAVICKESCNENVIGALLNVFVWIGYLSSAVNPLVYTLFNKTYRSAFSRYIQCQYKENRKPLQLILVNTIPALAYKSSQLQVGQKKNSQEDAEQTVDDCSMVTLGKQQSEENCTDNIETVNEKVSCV
Summary of the method: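 Rat cerebral cortex membranes in Tris-HCl pH 7.4 with 10 μM pargyline and 0.1% ascorbic acid. Incubated 20 min at 37 °C with 0.7–1.3 nM [3H]ketanserin. Nonspecific binding with 2 μM ketanserin. Filtration and scintillation counting. Ki by Cheng-Prusoff. 2–3 experiments in triplicate.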

[6] = target: D(2) dopamine receptor (Rattus norvegicus) (UniProt P61169); experiment: The binding affinity was evaluated on Dopamine receptor D2 expressed in rat striatum by using [3H]spiperone as radioligand; type: tissue-based
D(2) dopamine receptor (Rattus norvegicus), sequence (P61169 whole entry): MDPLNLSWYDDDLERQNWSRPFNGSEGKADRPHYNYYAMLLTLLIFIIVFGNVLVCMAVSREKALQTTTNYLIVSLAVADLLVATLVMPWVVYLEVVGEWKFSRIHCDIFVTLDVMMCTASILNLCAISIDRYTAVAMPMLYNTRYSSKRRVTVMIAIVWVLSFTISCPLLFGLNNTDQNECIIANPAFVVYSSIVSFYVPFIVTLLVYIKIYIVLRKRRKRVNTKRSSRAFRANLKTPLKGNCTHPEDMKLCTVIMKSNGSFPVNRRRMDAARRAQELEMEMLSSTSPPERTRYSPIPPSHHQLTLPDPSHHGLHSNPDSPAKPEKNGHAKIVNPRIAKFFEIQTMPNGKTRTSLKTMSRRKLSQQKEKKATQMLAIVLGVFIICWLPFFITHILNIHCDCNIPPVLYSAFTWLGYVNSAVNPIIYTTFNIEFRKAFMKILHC
Summary of the method: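 Rat striatum membranes in Tris-HCl with 10 μM pargyline, 0.1% ascorbic acid, 120 mM NaCl, 5 mM KCl, 2 mM CaCl2, 1 mM MgCl2. Incubated 15 min at 37 °C with 0.2–0.6 nM [3H]spiperone. Nonspecific binding with 1 μM (+)-butaclamol. Ki by Cheng-Prusoff. 2–3 experiments in triplicate.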

COc1cccc(OC)c1OCCNCCOc1ccccc1OCc1ccccc1
pKb [1]: 7.87 | pKi [2]: 7.93 | pKi [3]: 9.33 | pKb [4]: 9.37

COc1cccc(OC)c1OCCNCC1C(=O)c2ccccc2OC1c1ccccc1 (stereo not drawn)
pKi [5]: 6.2 | pKi [2]: 6.73 | pKi [6]: < 6

COc1cccc(OC)c1OCCNCC1Oc2ccccc2CC1c1ccccc1 (stereo in doubt; 7)
pKb [1]: 5.54 | pKi [5]: < 6 | pKi [2]: 6.84 | pKi [3]: 8.49 | pKb [4]: 7.46 | pKi [6]: < 6
